SR-BI HDL uptake: inhibitors of SR-BI mediated HDL lipid uptake, primary screen, ldlA[mSR-BI] cells, fluorescence, single point | inhibition, % at 12.5 µM | ldlA[mSR-BI] CHO cells, DiI-HDL uptake fluorescence, 3 h | 320,000 compounds, 0.96% hits | Scavenger receptor class B member 1 (Mus musculus), Q61009;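 active means mean replicate inhibition of at least 70% and a set share of replicates each scoring 70 or more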;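 further: 0% = median of neutral control wells and 100% = median of positive control wells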
Target sequence (Q61009 whole entry, looked up): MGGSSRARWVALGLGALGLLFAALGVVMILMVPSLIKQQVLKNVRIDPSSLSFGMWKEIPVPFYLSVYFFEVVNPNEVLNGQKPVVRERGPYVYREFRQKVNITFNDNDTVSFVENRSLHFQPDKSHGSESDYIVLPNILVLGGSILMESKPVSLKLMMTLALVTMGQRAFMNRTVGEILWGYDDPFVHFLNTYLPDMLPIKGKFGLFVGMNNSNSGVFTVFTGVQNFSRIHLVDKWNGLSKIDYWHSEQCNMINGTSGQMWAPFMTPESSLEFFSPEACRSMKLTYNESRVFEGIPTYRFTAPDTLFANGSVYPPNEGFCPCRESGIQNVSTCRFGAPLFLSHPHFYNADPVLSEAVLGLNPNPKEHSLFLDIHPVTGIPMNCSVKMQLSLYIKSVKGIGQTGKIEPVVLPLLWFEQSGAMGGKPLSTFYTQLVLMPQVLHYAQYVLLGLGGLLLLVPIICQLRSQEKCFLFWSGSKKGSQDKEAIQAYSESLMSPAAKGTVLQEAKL
Statin myotox sup: suppressors of statin myotoxicity in C2C12 myotubes, primary screen, cell-based, single point, plate reader; C2C12 myotubes + simvastatin, ATP luminescence, 48 h; scaled: DMSO 0, geranylgeraniol control 100; rescue of ATP level, % at 7.49 µM; 330,000 compounds, 0.78% hits; AID 602340, 2012;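 active means mean ATP rescue above about 67%, or every replicate alone reaching that limit, limit read from the data, passing the limit was not always enough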;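 further: myotubes were challenged with 10 µM simvastatin during compound exposure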
Vif imaging: HIV Vif self-association inhibitors, primary screen, imaging, HEK293T, single point; HEK293T cells, Vif self-association by quenched fluorescence, 24 h; AID 602346, 2012; inhibition, % at 7.49 µM; 340,000 compounds, 0.35% hits; in the data active means inhibition above about 50%, passing the limit was not always enough
SR-BI uptake up: activators of SR-BI mediated DiI-HDL uptake, primary screen, ldlA[mSR-BI] CHO cells, DiI fluorescence | 3 h; 100 = double the neutral-control signal | activation, % at 12.5 µM | 320,000 compounds, 0.096% hits | AID 504775, 2011;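 active means mean replicate activation of at least 60% and every replicate at or above 60%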;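 further: 0% = median plate neutral-control signal and 100% = twice that signal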
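System: CHO ldlA[mSR-BI] cells / Medium: HEPES-buffered (25 mM, pH 7.4) F12 plus 0.5% BSA / Probe or stimulus: labelled HDL, 10 µg/mL / Doses: single compound concentration, delivered by pin transfer / Schedule: 3 h, 37 °C / Measured by: DiI fluorescence, bottom read / Measure: cell-associated DiI fluorescence as measure of HDL uptake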
* marks the source's active call; other numbers are inactive results; . = no result given. In the library only some 1.7% were active in any assay of this set; here they are far more common.

SMILES | SR-BI HDL uptake | Statin myotox sup | Vif imaging | SR-BI uptake up
COc1ccc(CCNC(=O)Cn2cnc3sc(C)c(-c4ccc(F)cc4)c3c2=O)cc1OC | 36 | . | -1 | -36
COCC(=O)N(C)C[C@H]1Oc2ncc(C#Cc3ccccc3)cc2C(=O)N([C@@H](C)CO)C[C@@H]1C | . | 18 | . | .
COc1cc(C)c(S(=O)(=O)n2ccc(C)n2)cc1C | -11 | 113* | 2 | 11
C/C(CCC12CC3CC(CC(C3)C1)C2)=N\NC(N)=S | 63 | -14 | -2 | -63
COc1cc2c(cc1OC)C(c1ccccc1)NCC2 (configuration not stated) | 7 | -8 | -4 | -7
CCC/C(=C1/c2ccccc2C(=O)N1c1ccccc1)c1ccc(O[C@@H]2CCCCO2)cc1 | 9 | -3 | -1 | -9
COc1ccc(C#Cc2c(-c3ccccc3)n(-c3ccccc3)c3ccc(CO)cc23)cc1 | 40 | 89* | 7 | -40
COc1ccc(S(=O)(=O)N[C@@H]2CC[C@H](CCn3cc(C(C)C)nn3)O[C@@H]2CO)cc1 | . | 1 | . | .
O=C(c1ccccc1)c1ccccc1N1C(=O)C=CC1=O | . | . | 17 | .
C[C@@H]1CN([C@H](C)CO)C(=O)c2cccc(NS(=O)(=O)c3ccc(F)cc3)c2O[C@H]1CN(C)C(=O)Nc1ccc2c(c1)OCO2 | . | 23 | . | .
C[C@H]1CN([C@@H](C)CO)C(=O)Cc2cc(NC(=O)CCN3CCOCC3)ccc2O[C@@H]1CN(C)Cc1ccc(Cl)c(Cl)c1 | . | 7 | . | .
CN1c2ccccc2C(C)(C)[C@]12C=Cc1cc(O)ccc1O2 | 40 | 1 | 74* | -40
CCCc1cn(CC[C@H]2CC[C@@H](NC(=O)Nc3ccc4c(c3)OCO4)[C@H](CO)O2)nn1 | . | 7 | . | .
CC1(C)C(=O)OC(c2c(F)c(F)c(F)c(F)c2F)C2(CCCCC2)C1=O (configuration not stated) | 77* | 12 | . | -77
NC(=Nc1ccccc1)Nc1ccccc1 | -18 | 9 | 10 | 18
CC1(C)C(=O)OC(c2cccn2-c2ccc([N+](=O)[O-])cc2)C2(CCCCC2)C1=O (configuration not stated) | 10 | . | -7 | -10
Cc1ccc(-c2cc3nc(-c4ccccc4)cc(N4CCC5(CC4)OCCO5)n3n2)cc1 | 42 | 14 | 3 | -42
CCCCCCCCOc1ccc(C(=O)O)cc1 | -7 | -11 | 4 | 7
C[C@H](CO)N1C[C@H](C)[C@@H](CN(C)Cc2ccccc2)Oc2ncc(Br)cc2C1=O | . | 2 | . | .
O=C(CNC(=O)c1ccc(S(=O)(=O)N2CCCC2)cc1)N/N=C/c1ccc(Cl)cc1 | 72* | . | 0 | -72
COc1cccc(/C=N/NC(=O)c2ccc(-c3ccccc3)cc2)c1O | 123* | 27 | -8 | -123
CC(C)C(=O)NC(NC(=S)Nc1cccc2cccnc12)C(Cl)(Cl)Cl (configuration not stated) | 74* | 16 | -1 | -74
Cc1ccc(NC(=O)CCNS(=O)(=O)c2ccc3[nH]c(=O)oc3c2)cc1F | -10 | 111* | 14 | 10
O=C(NCC[C@H]1CC[C@H](NS(=O)(=O)c2ccc(F)cc2)[C@H](CO)O1)Nc1ccc(Cl)cc1 | . | 10 | . | .
COc1cc(/C=C/C(=O)O)ccc1O | -10 | -13 | 10 | 10
SMILES | SR-BI HDL uptake | Statin myotox sup | Vif imaging | SR-BI uptake up
CCOC(=O)C(CC)n1cnc2c(nnn2-c2ccc(OC)cc2)c1=O (configuration not stated) | 6 | 98* | 4 | -6
C[C@@H]1CCCCO[C@H](CN(C)Cc2ccncc2)[C@H](C)CN([C@H](C)CO)C(=O)c2cc(NC(=O)Nc3ccc(F)cc3)ccc2O1 | . | -3 | . | .
C[C@@H]1CCCCO[C@H](CN(C)S(C)(=O)=O)[C@H](C)CN([C@@H](C)CO)C(=O)c2cc(NS(=O)(=O)c3ccc(F)cc3)ccc2O1 | . | 1 | . | .
COc1ccc(C(=O)Cn2c(N3CCCCC3)nc3c2c(=O)n(C)c(=O)n3C)cc1OC | . | . | 18 | .
CCOc1ccc(-c2c(C(=O)N/N=C/c3ccc(C)cc3)nnn2-c2nonc2N)cc1 | 44 | 6 | -1 | -44
O/N=C/c1cc(Br)ccc1OCc1ccccc1F | . | -10 | . | .
CCCNC(=O)C[C@H]1CC[C@@H]2[C@@H](COc3ccc(NS(=O)(=O)c4ccccc4C)cc3C(=O)N2C)O1 | . | 14 | . | .
COc1ccc(CN(C)C[C@@H]2Oc3ccc(NS(=O)(=O)c4ccc(OC)cc4)cc3CC(=O)N([C@H](C)CO)C[C@@H]2C)cc1 | . | 11 | . | .
COc1ccc(C(=O)NN)cc1COc1ccc(Br)cc1 | 97* | 24 | -4 | -97
COc1ccc(OC)c(/C=N/NC(=O)c2ccncc2)c1 | -1 | 2 | -2 | 1
CCC(=O)N1C[C@H](C)[C@H](OC)CN(C)C(=O)c2ccc(NC(=O)C3CCOCC3)cc2OC[C@H]1C | . | 8 | . | .
CN(Cc1ccccc1)C(=O)C1CCN(S(=O)(=O)c2ccc3nc4c(c(C(=O)O)c3c2)CCCC4)CC1 | -11 | 1 | 69* | 11
CCOC(=O)c1cc2c(C(F)(F)F)cc(-c3ccccc3)nc2o1 | 76* | . | -2 | -76
O=c1c(C=NCC2CCCO2)c(-c2ccccc2)[nH]n1-c1ccc([N+](=O)[O-])cc1 (configuration not stated) | . | . | 0 | .
O=C1c2ccc(-c3ccc(Cl)c(C(F)(F)F)c3)cc2S(=O)(=O)c2cccc(C(=O)N3CCN(c4ccc(Cl)cn4)CC3)c21 | 91* | -4 | . | -91
O=C(O)C(C(=O)/C=C/c1ccco1)=C1SCCS1 | -22 | 68* | 0 | 22
COC(=O)CCC(=O)NNC(=O)c1ccc(Br)cc1 | 11 | 101* | -4 | -11
CCOc1ccc(C(C)=O)cc1COC(=O)c1ccc2c(c1)NC(=O)CS2 | 80* | -5 | -5 | -80
C[C@@H]1CN([C@H](C)CO)C(=O)Cc2cc(NC(=O)C3CCCCC3)ccc2O[C@H]1CN(C)Cc1ccc(-c2ccccc2)cc1 | . | 99* | . | .
CCOc1ccc(-c2c(C(=O)N/N=C/c3ccc(OC(C)C)cc3)nnn2-c2nonc2N)cc1 | 77* | 2 | -13 | -77
C[C@@H]1CN([C@@H](C)CO)S(=O)(=O)c2ccc(C#CC(C)(C)O)cc2O[C@H]1CN(C)C(=O)C1CC1 | . | 5 | . | .
O=C(C[C@H]1CC[C@H]2[C@@H](COC[C@@H](O)CN2Cc2ccc(F)cc2)O1)NCCc1ccccc1 | . | 8 | . | .
O=C(c1ccccc1)c1ccc(OCC(O)CNCc2ccc(F)cc2)cc1 (configuration not stated) | . | 5 | -3 | .
O=C(N/N=C/c1cc2c3c(c1O)CCCN3CCC2)c1ccccc1O | 140* | . | -4 | -140
CCOC(=O)c1cnc2ccc(OCC)cc2c1N1CCN(c2ccccc2)CC1 | 22 | 81* | -8 | -22
CCOC(=O)C1(C)NC(c2ccc(N(C)C)cc2)C2C(=O)N(c3ccc(OC)cc3)C(=O)C21 (configuration not stated) | 6 | 115* | 38 | -6
Cn1c(SCc2nc(-c3ccc(Cl)cc3)no2)nnc1-c1cccs1 | -21 | 84* | -4 | 21
